The test system of one test is Salmonella typhimurium. The experiment in a line: Antimicrobial activity against Salmonella Typhimurium ATCC 14028 assessed as inhibition of biofilm formation after 24 hrs by spectrophotometry. The test is classed as functional, organism-based, Salmonella enterica subsp. enterica serovar Typhimurium. Particulars: for IC50: Salmonella enterica, ATCC 14028, 24 h. The method in brief: (§1)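 Static peg-lid biofilm prevention assay. Twofold serial dilutions in TSB diluted 1/20, 2–3 repeats per compound. Overnight S. Typhimurium ATCC14028 (LB-grown) or P. aeruginosa PA14 (TSB-grown) cultures were diluted 1:100, giving ~10^6 cells/well, then incubated 24 h at 25 °C without shaking. Pegs were PBS-washed, stained 30 min with 0.1% crystal violet, extracted with 30% acetic acid and read at OD570. IC50 was fitted from the concentration gradient.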

Another test relates to Pseudomonas aeruginosa. The experiment in a line: Antimicrobial activity against Pseudomonas aeruginosa PA14 assessed as inhibition of biofilm formation after 24 hrs by spectrophotometry. The test is classed as functional, organism-based. Particulars: PA14, 24 h. The method in brief:
as §1

For the compound `CN1c2nccc[n+]2C[C@@]1(O)c1cccc([N+](=O)[O-])c1`, in the test on Salmonella typhimurium, the IC50 worked out at 564 µM. On to `O[C@@]1(c2ccc(Cl)cc2)C[n+]2cccnc2N1C1CC1`, for which the IC50 was 82.7 µM with Salmonella typhimurium and 179 µM in the test with Pseudomonas aeruginosa.

Take `CCCCCCCCNc1ncc(-c2ccc(Cl)cc2)[nH]1`: the IC50 is over 400 µM in the test with Salmonella typhimurium and 1.6 µM in the test on Pseudomonas aeruginosa. As to `CCCCNc1ncc(-c2ccc([N+](=O)[O-])cc2)[nH]1`, the figures for the IC50 in the test with Salmonella typhimurium and in the test with Pseudomonas aeruginosa were 702 µM and over 800 µM, respectively. With `COc1ccc(CNc2ncc(-c3ccc([N+](=O)[O-])cc3)[nH]2)cc1`, the IC50 with Salmonella typhimurium and in the test with Pseudomonas aeruginosa was over 800 µM in each case.

For `COc1ccc(CN2c3nccc[n+]3C[C@@]2(O)c2ccc(Br)cc2)cc1`, in the test with Salmonella typhimurium, the 50% inhibitory concentration (IC50) was determined as 110 µM. Consider `O[C@@]1(c2ccccc2)C[n+]2cccnc2N1Cc1ccccc1`, for which the 50% inhibitory concentration (IC50) in the test on Salmonella typhimurium stood at 212 µM. `CCNc1ncc(-c2ccc([N+](=O)[O-])cc2)[nH]1`: the IC50 with Salmonella typhimurium worked out at 171 µM; in the test on Pseudomonas aeruginosa it was 104 µM. For `CCCCN1c2nccc[n+]2C[C@@]1(O)c1ccc(OC)cc1`, the IC50 in the test on Salmonella typhimurium was determined as 314 µM. For the compound `CCCCCCCCN1c2nccc[n+]2C[C@@]1(O)c1ccc(-c2ccc(-c3ccccc3)cc2)cc1`, the results for the 50% inhibitory concentration (IC50) with Salmonella typhimurium and with Pseudomonas aeruginosa were 52.8 µM and 336 µM, respectively. The corresponding values for `Clc1ccc(-c2cnc(NC3CCCCC3)[nH]2)cc1` are over 800 µM and 25 µM.

On to `CCCCCCCCN1c2nccc[n+]2C[C@@]1(O)c1ccc(-c2ccc([N+](=O)[O-])cc2)cc1`, for which the values for the IC50 with Salmonella typhimurium and in the test with Pseudomonas aeruginosa were 31 µM and 215 µM, respectively. As for `CCCCCCCCNc1ncc(-c2ccc(Cl)c(Cl)c2)[nH]1`, the “inhibition (INH)” value with Salmonella typhimurium was determined as 50%. For the same compound, the IC50 in the test on Salmonella typhimurium is 118 µM; in the test on Pseudomonas aeruginosa, over 800 µM. For the compound `CCCCCCCCCCCCN1c2nccc[n+]2C[C@@]1(O)c1ccc(Cl)cc1`, the half-maximal inhibitory concentration (IC50) was 122 µM in the test with Salmonella typhimurium and over 800 µM with Pseudomonas aeruginosa. In the case of `CCCCCCCCCCN1c2nccc[n+]2C[C@@]1(O)c1ccc(F)cc1`, the concentration for half-maximal inhibition (IC50) in the test on Salmonella typhimurium is 20 µM. In the case of `CC(C)Nc1ncc(-c2ccccc2)[nH]1`, the IC50 with Salmonella typhimurium was over 800 µM; in the test on Pseudomonas aeruginosa it was 261 µM. Consider `CCCCCCCCN1c2nccc[n+]2C[C@@]1(O)c1ccc(Cl)c(Cl)c1`, for which the concentration for half-maximal inhibition (IC50) with Salmonella typhimurium was determined as 7.1 µM. Take `O=[N+]([O-])c1ccc([C@]2(O)C[n+]3cccnc3N2C23CC4CC(CC(C4)C2)C3)cc1`: the IC50 in the test on Salmonella typhimurium is 8.8 µM; in the test on Pseudomonas aeruginosa it was 14.4 µM.

Consider `CNc1ncc(-c2ccc(O)cc2)[nH]1`, for which the IC50 in the test with Salmonella typhimurium stood at 160 µM. As to `CCCCCCNc1ncc(-c2ccc(F)cc2)[nH]1`, the figures for the IC50 in the test on Salmonella typhimurium and in the test on Pseudomonas aeruginosa were over 400 µM and 12.5 µM, respectively. Take `CCCCCCCCN1c2nccc[n+]2C[C@@]1(O)c1ccc(SC)cc1`: the 50% inhibitory concentration (IC50) came to 13.2 µM in the test on Salmonella typhimurium and 36.5 µM with Pseudomonas aeruginosa. As for `CCCCCCCCN1c2nccc[n+]2C[C@@]1(O)c1cccc2ccccc12`, the IC50 in the test with Salmonella typhimurium was 14.7 µM; in the test with Pseudomonas aeruginosa, 15.1 µM. As for `CCN1c2nccc[n+]2C[C@@]1(O)c1ccc([N+](=O)[O-])cc1`, the IC50 in the test on Salmonella typhimurium was 579 µM; in the test with Pseudomonas aeruginosa, over 800 µM. Take `CCCCN1c2nccc[n+]2C[C@@]1(O)c1ccc(F)cc1`: in the test with Salmonella typhimurium, the IC50 is 163 µM.

As to `CCCCCCCCCCN1c2nccc[n+]2C[C@@]1(O)c1ccc(Cl)c(Cl)c1`, in the test on Salmonella typhimurium, the IC50 is 32.4 µM. For the compound `CCCCCCCCN1c2nccc[n+]2C[C@@]1(O)c1ccc(F)cc1`, the half-inhibitory concentration (IC50) in the test on Salmonella typhimurium was 7.6 µM. For `CCCCCCCCCNc1ncc(-c2ccc(Cl)cc2)[nH]1`, in the test on Salmonella typhimurium, the 50% inhibitory concentration (IC50) is over 800 µM. On the same count and under the same terms, in the case of `CCCCN1c2nccc[n+]2C[C@@]1(O)c1ccc(Br)cc1` it was 90.1 µM; in that of `CN1c2nccc[n+]2C[C@@]1(O)c1ccc(F)cc1`, 1820 µM; in that of `CNc1ncc(-c2ccc(F)c(F)c2)[nH]1`, 602 µM.

As for `O=[N+]([O-])c1ccc([C@]2(O)C[n+]3cccnc3N2Cc2ccccc2)cc1`, the concentration for half-maximal inhibition (IC50) in the test on Salmonella typhimurium was determined as 174 µM.

Consider `CCCCCCCCN1c2nccc[n+]2C[C@@]1(O)c1ccc(OC)cc1`, for which the IC50 in the test on Salmonella typhimurium was 10.5 µM. Take `c1ccc2c(-c3cnc(NCc4ccc5c(c4)OCO5)[nH]3)cccc2c1`: the concentration for half-maximal inhibition (IC50) in the test on Pseudomonas aeruginosa amounted to 10.5 µM.

As a reminder, the IC50 is the midpoint of a concentration-inhibition curve.

For the origin of these results see ChEMBL document CHEMBL1811868, “Structure-activity relationship of 2-hydroxy-2-aryl-2,3-dihydro-imidazo[1,2-a]pyrimidinium salts and 2N-substituted 4(5)-aryl-2-amino-1H-imidazoles as inhibitors of biofilm formation by Salmonella Typhimurium and Pseudomonas aeruginosa” (Bioorg Med Chem, 2011).
